Data reported in ChEMBL document CHEMBL1128275, “Amino-substituted 2-[2'-(dimethylamino)ethyl]-1,2-dihydro-3H- dibenz[de,h]isoquinoline-1,3-diones. Synthesis, antitumor activity, and quantitative structure--activity relationship” (J Med Chem, 1995).

Experiments:
[1] = system: L1210; assay: Antitumor activity against murine L1210 resistant cell line by using MTT assay; assay type: functional, cell-based; settings: Mus musculus
[2] = system: OVCAR-3; assay: Anti-tumor activity against human OVCAR-3 ovarian cancer cell lines by using MTT assay; assay type: functional, cell-based
Method in brief: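 Human tumor lines (A375 melanoma; OVCAR-3 ovarian carcinoma resistant to standard drugs) under continuous exposure, read by sulforhodamine B or MTT. Drugs from DMSO stocks diluted in PBS pH 7.4, 10^1–10^-5 μg/mL half-log, DMSO ≤0.1%, 37 °C, 5% CO2. MTT: 6 days then 4 h dye, A570. SRB: 8 days, TCA fixation, 0.4% SRB stain, OD 564 nm. Six wells per concentration; IC50 averaged.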

[3] = Cardiotoxicity was measured by using Neonatal rat heart myocyte assay; assay type: toxicity, tissue-based
Method in brief: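 Neonatal rat heart myocytes in culture, 1 h drug exposure; cytotoxicity taken as the concentration lowering the ATP/protein ratio to 0.5, reported as IC50.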

[4] = system: L1210; assay: Anti-tumor activity against murine L1210 sensitive cell line by using MTT assay; assay type: functional, cell-based; settings: Mus musculus
[5] = Toxicity ratio of quotient of the IC50 in myocytes divided by the average IC50 for three tumor cell lines; assay type: cell-based; settings: myocytes and three tumor cell lines; read-out: Toxicity ratio
Method in brief: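 Calculated ratio: myocyte IC50 (neonatal rat heart cells, 1 h exposure, ATP/protein end point) divided by the mean IC50 across A375 melanoma, OVCAR-3 ovarian and sensitive L1210 leukemia cells under continuous exposure.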

[6] = system: Mus musculus; assay: The percent increase in life span of compound was measured against P388 Leukemia in mice at a dose of 15 mg/kg on days 1,5 and 9; assay type: functional
Method in brief: (§1)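 Standard NCI protocol: 10^6 freshly harvested P388 cells injected ip into 10 adult male DBA/2J mice on day 0; compound given ip on days 1, 5 and 9; control group of 10 mice given tumor cells and saline on the same days. %ILS = 100 × (treated − control lifespan)/control lifespan, using group median lifespans.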

[7] = system: Mus musculus; assay: The percent increase in life span of compound was measured against P388 Leukemia in mice at a dose of 10 mg/kg on days 1,5 and 9; assay type: functional; method in brief: as §1
[8] = system: Mus musculus; assay: The percent increase in life span of compound was measured against P388 Leukemia cells in mice at a dose of 5 mg/kg on days 1,5 and 9; assay type: functional
[9] = system: WiDr; assay: Activity against resistant cell line of WiDr human colon tumor; assay type: functional, cell-based
Method in brief: (§2)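 WiDr colon cells, sensitive line and a subline selected for resistance to mitoxantrone; MTT assay with continuous drug exposure. Compounds as hydrochlorides, dissolved in DMSO then serially diluted in PBS pH 7.4, 10^1–10^-5 μg/mL in half-log steps, DMSO ≤0.1% final.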

[10] = system: WiDr; assay: Activity against sensitive cell line of WiDr human colon tumor; assay type: functional, cell-based; method in brief: as §2
[11] = system: Mus musculus; assay: The percent increase in life span of compound was measured against P388 Leukemia cells in mice at a dose of 10 mg/kg on days 1,5 and 9; assay type: functional; method in brief: as §1
[12] = system: Mus musculus; assay: The percent increase in life span of compound was measured against P388 Leukemia cells in mice at a dose of 4.5 mg/kg on days 1,5 and 9; assay type: functional; method in brief: as §1
[13] = system: Mus musculus; assay: The percent increase in life span of compound was measured against P388 Leukemia in mice at a dose of 8 mg/kg on days 1,5 and 9; assay type: functional; method in brief: as §1
[14] = system: Mus musculus; assay: The percent increase in life span of compound was measured against P388 Leukemia cells in mice at a dose of 4 mg/kg on days 1,5 and 9; assay type: functional; method in brief: as §1
[15] = system: Mus musculus; assay: The percent increase in life span of compound was measured against P388 Leukemia cells in mice at a dose of 1.6 mg/kg on days 1,5 and 9; assay type: functional; method in brief: as §1

In the case of `CC(=O)Nc1c2ccccc2c2c3c(cccc13)C(=O)N(CCN(C)C)C2=O`, the IC50 [1] is reported as 487 nM, the IC50 [2] is reported as 730 nM and the Cardiotoxicity [3] is reported as greater than 24.331 µM. The IC50 [4] was 487 nM and the selectivity ratio [5] was greater than 37.

With `CN(C)CCN1C(=O)c2cc(NC(=O)C(C)(C)C)cc3cc4ccccc4c(c23)C1=O` the IC50 [1] was 15 nM, the IC50 [2] was 33 nM and the Cardiotoxicity [3] was 0.662 µM. For the same compound, the IC50 [4] was 44 nM and the selectivity ratio [5] was 9.5.

With `CN(C)CCN1C(=O)c2cccc3cc4ccccc4c(c23)C1=O` [AZONAFIDE] the ILS at 15 mg/kg [6] was 79%, the ILS at 10 mg/kg [7] was 63% and the Cardiotoxicity [3] was 1.983 µM. For the same compound, the ILS at 5 mg/kg [8] was 25%, the selectivity ratio [5] was 44 and the IC50 [9] was 15 nM. It also gave an IC50 [10] of 10 nM.

In the case of `CN(C)CCN1C(=O)c2c(N)ccc3cc4ccccc4c(c23)C1=O`, the IC50 [1] is reported as 7.9 nM, the IC50 [2] is reported as 12 nM and the Cardiotoxicity [3] is reported as 0.434 µM. For the same compound, the IC50 [4] was 5.4 nM and the selectivity ratio [5] was 48.

For `CC(=O)Nc1ccc2cc3ccccc3c3c2c1C(=O)N(CCN(C)C)C3=O`, the IC50 [1] was 560 nM, the IC50 [2] was 608 nM and the Cardiotoxicity [3] was greater than 24.331 µM. The IC50 [4] was 608 nM and the selectivity ratio [5] was greater than 33.

Work on `CN(C)CCN1C(=O)c2c(NC(=O)C(C)(C)C)ccc3cc4ccccc4c(c23)C1=O` yielded an IC50 [1] of 172 nM, an IC50 [2] of 493 nM and a Cardiotoxicity [3] greater than 24.63 µM. For the same compound, the IC50 [4] was 862 nM and the selectivity ratio [5] was greater than 25.

Work on `CC(=O)Nc1cccc2cc3cccc4c3c(c12)C(=O)N(CCN(C)C)C4=O` yielded an IC50 [1] of 2430 nM, an IC50 [2] of 2430 nM and a Cardiotoxicity [3] greater than 22.5 µM. For the same compound, the IC50 [4] was 243 nM and the selectivity ratio [5] was greater than 13.2.

Compound `CN(C)CCN1C(=O)c2ccc(N)c3cc4ccccc4c(c23)C1=O` has an IC50 [1] of 27 nM, an IC50 [2] of 68 nM and a Cardiotoxicity [3] of 1.486 µM. For the same compound, the IC50 [4] was 5.4 nM and the selectivity ratio [5] was 20.

Work on `CN(C)CCN1C(=O)c2cc(N)cc3cc4ccccc4c(c23)C1=O` yielded an IC50 [1] of 15 nM, an IC50 [2] of 20 nM and a Cardiotoxicity [3] of 1.724 µM. It also gave an IC50 [4] of 6.2 nM and a selectivity ratio [5] of 101.

In the case of `CC(=O)Nc1ccc2cc3cccc4c3c(c2c1)C(=O)N(CCN(C)C)C4=O`, the IC50 [1] is reported as 219 nM, the IC50 [2] is reported as 49 nM and the Cardiotoxicity [3] is reported as 7.786 µM. For the same compound, the IC50 [4] was 49 nM, the selectivity ratio [5] was 120 and the IC50 [9] was 50 nM. The IC50 [10] was 9 nM.

`CC(=O)Nc1cc2c3c(c4ccccc4cc3c1)C(=O)N(CCN(C)C)C2=O` showed an IC50 [1] of 73 nM, an IC50 [2] of 61 nM and a Cardiotoxicity [3] of 0.177 µM. It also gave an IC50 [4] of 19 nM and a selectivity ratio [5] of 3.5.

For `CC(=O)Nc1ccc2c3c4c(cccc4cc2c1)C(=O)N(CCN(C)C)C3=O`, the IC50 [1] was 170 nM, the IC50 [2] was 13 nM and the Cardiotoxicity [3] was 0.487 µM. It also gave an IC50 [4] of 114 nM and a selectivity ratio [5] of 7.7.

Compound `CN(C)CCN1C(=O)c2cccc3cc(N)cc(c23)C1=O` [AMONAFIDE] has an ILS at 10 mg/kg [11] of 45%, an ILS at 15 mg/kg [6] of 88% and a Cardiotoxicity [3] of 48.4 µM. It also gave a selectivity ratio [5] of 30.

`CN(C)CCN1C(=O)c2cccc3cc4c([N+](=O)[O-])cccc4c(c23)C1=O` showed an IC50 [1] of 20 nM, an IC50 [2] of 50 nM and a Cardiotoxicity [3] of 0.65 µM. For the same compound, the IC50 [4] was 50 nM and the selectivity ratio [5] was 14.

`CN(C)CCN1C(=O)c2cccc3cc4cc(N)ccc4c(c23)C1=O` showed an IC50 [1] of 16 nM, an IC50 [2] of 14 nM and a Cardiotoxicity [3] of 0.813 µM. It also gave an IC50 [4] of 2.7 nM and a selectivity ratio [5] of 39.

For `CN(C)CCN1C(=O)c2cccc3cc4cccc([N+](=O)[O-])c4c(c23)C1=O`, the IC50 [1] was 50 nM, the IC50 [2] was 226 nM and the Cardiotoxicity [3] was 8.647 µM. For the same compound, the IC50 [4] was 23 nM and the selectivity ratio [5] was 80.

`COc1cccc2c1C(=O)c1c(O)c3c(c(O)c1C2=O)C[C@@](O)(C(=O)CO)C[C@@H]3O[C@H]1C[C@H](N)[C@H](O)[C@H](C)O1` [DOXORUBICIN] showed an IC50 [1] of 3880 nM, an ILS at 4.5 mg/kg [12] of 113% and an IC50 [2] of 35 nM. The Cardiotoxicity [3] was 11.064 µM, the IC50 [4] was 35 nM and the selectivity ratio [5] was 181.

`CN(C)CCN1C(=O)c2cccc3cc4ccc(NC(=O)C(C)(C)C)cc4c(c23)C1=O` gave an IC50 [1] of 200 nM, an IC50 [2] of 150 nM and a Cardiotoxicity [3] of 11.025 µM. For the same compound, the IC50 [4] was 200 nM and the selectivity ratio [5] was 55.

`CN(C)CCN1C(=O)c2cccc3cc4cccc(N)c4c(c23)C1=O` gave an IC50 [1] of 678 nM, an IC50 [2] of 1760 nM and a Cardiotoxicity [3] of 27.1 µM. For the same compound, the IC50 [4] was 678 nM and the selectivity ratio [5] was 24.

`CN(C)CCN1C(=O)c2cccc3cc4ccc(N)cc4c(c23)C1=O` showed an IC50 [1] of 2.7 nM, an ILS at 8 mg/kg [13] of 73% and an IC50 [2] of 20 nM. For the same compound, the ILS at 4 mg/kg [14] was 27%, the ILS at 10 mg/kg [7] was 109% and the Cardiotoxicity [3] was 0.943 µM. For the same compound, the IC50 [4] was 2.5 nM, the selectivity ratio [5] was 34 and the IC50 [9] was 18 nM. It also gave an IC50 [10] of 5.5 nM.

Compound `CN(C)CCN1C(=O)c2cccc3cc4c(N)cccc4c(c23)C1=O` has an IC50 [1] of 6780 nM, an IC50 [2] of 9480 nM and a Cardiotoxicity [3] greater than 81.3 µM. The IC50 [4] was 6780 nM and the selectivity ratio [5] was greater than 6.7.

`O=C1c2c(O)ccc(O)c2C(=O)c2c(NCCNCCO)ccc(NCCNCCO)c21` [MITOXANTRONE] showed an IC50 [1] of 39 nM, an ILS at 1.6 mg/kg [15] of 200% and an IC50 [2] of 5.8 nM. It also gave a Cardiotoxicity [3] of 7.737 µM, an IC50 [4] of 5 nM and a selectivity ratio [5] of 387. The IC50 [9] was 1400 nM and the IC50 [10] was 10 nM.
